Laboratory results reported in ChEMBL document CHEMBL1153315, “Porphyrins containing nitric oxide donors: Synthesis and cancer cell-oriented NO release” (Bioorg Med Chem Lett, 2009).
The source made the active and inactive calls. The rule behind the calls is not given here.

How the values were obtained:
[1] = Induction of NO release in PBS at pH 7.4 by Griess assay; assay type: physicochemical; settings: buffer
Method in brief: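 Compound at 2 mM in 0.1 M phosphate buffer pH 7.4, no L-cysteine, incubated 1.5 h at 37 °C without air, then 10 min air at 25 °C. Nitrite measured by Griess reagent (sulfanilamide/N-naphthylethylenediamine), absorbance at 540 nm against a 0–100 µM sodium nitrite curve; expressed as % of 1 mol NO/mol theoretical release, n = 3.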

[2] = system: Bel-7402; experiment: Cytotoxicity against human Bel7402 cells at 1.4 umol/L after 72 hrs by MTT assay; assay type: functional, cell-based
Method in brief: (§1)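 BEL-7402 (liver cancer) and L-02 (liver normal) cells seeded at 1×10^3 per well, preincubated 24 h at 37 °C, 5% CO2, exposed to 1.4 μmol/L compound in quadruplicate wells for 72 h. Viability by MTT (4 h), formazan dissolved in glycine-NaCl-buffered DMSO, read at 570 nm. One-way ANOVA with LSD multiple comparisons, P < 0.05.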

[3] = Induction of NO release in phosphate buffer containing L-cysteine at pH 7.4 by Griess assay; assay type: physicochemical
Method in brief: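 Compound at 0.2 mM in 0.1 M phosphate buffer pH 7.4 mixed 1:1 with fresh 3.6 mM L-cysteine in the same buffer; incubated 1.5 h at 37 °C without air, then exposed to air 10 min at 25 °C. Griess reagent added, absorbance at 540 nm after 10 min; nitrite from sodium nitrite standard curve (0–100 µM); % of 1 mol NO/mol theoretical, n = 3.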

[4] = system: Bel-7402; experiment: Cytotoxicity against human Bel7402 after 72 hrs by MTT assay; assay type: functional, cell-based; settings: Bel-7402, 72 h
Method in brief: (§2)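 Cells seeded at 1×10^3 per well in medium, preincubated 24 h at 37 °C in 5% CO2, then test drug added in medium to quadruplicate wells for 72 h. MTT ([…] in complete medium) added for 4 h; formazan dissolved in DMSO buffered with glycine-NaCl (pH 10.5); absorbance at 570 nm. IC50 taken as concentration giving 50% loss of viability; means of three experiments.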

[5] = system: MCF7; experiment: Cytotoxicity against human MCF7 after 72 hrs by MTT assay; assay type: functional, cell-based; settings: MCF7, 72 h; method in brief: as §2
[6] = Cytotoxicity against human L02 cells at 1.4 umol/L after 72 hrs by MTT assay; assay type: cell-based; settings: l02, 72 h, 1.4 µM; method in brief: as §1
[7] = system: Bel-7402; experiment: Induction of NO release in human Bel7402 cells assessed as decrease in absorbance at 100 umol/L after 30 mins by spectrophotometry; assay type: functional, cell-based
Method in brief: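 BEL-7402 cells grown in 24-well plates at 37 °C, 5% CO2 to at least 70% confluency; medium replaced with medium containing 100 µmol/L compound. After 0 and 30 min at 37 °C, the drug-containing medium was removed and its absorbance measured by UV–vis spectrophotometry.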

Compound	Activity [1]	Activity [2]	Activity [3]	IC50 [4]	IC50 [5]	Activity [6]	Activity [7]
O=[N+]([O-])OCCCOc1ccc(-c2c3nc(c(-c4ccccc4)c4ccc([nH]4)c(-c4ccccc4)c4nc(c(-c5ccccc5)c5ccc2[nH]5)C=C4)C=C3)cc1	0.47%	Active	3.95%	3 µM	30 µM	–	–
O=c1[nH]cc(F)c(=O)[nH]1 [FLUOROURACIL]	–	–	–	4.3 µM	4.7 µM	–	–
O=Cc1ccc(OCCO[N+](=O)[O-])cc1	–	–	–	–	–	Toxic	–
C1=Cc2nc1c(-c1ccccc1)c1nc(c(-c3ccccc3)c3ccc([nH]3)c(-c3ccccc3)c3ccc([nH]3)c2-c2ccccc2)C=C1 [TETRAPHENYLPORPHYRIN]	–	–	–	350 µM	245 µM	–	–
O=[N+]([O-])OCCOc1ccc(-c2c3nc(c(-c4ccccc4)c4ccc([nH]4)c(-c4ccccc4)c4nc(c(-c5ccccc5)c5ccc2[nH]5)C=C4)C=C3)cc1	0.43%	Active	5.67%	0.8 µM	8.7 µM	–	Active
O=Cc1ccc(OCCCO[N+](=O)[O-])cc1	–	–	–	–	–	Toxic	–
Cc1ccc(-c2c3nc(c(-c4ccc(C)cc4)c4ccc([nH]4)c(-c4ccc(OCCCO[N+](=O)[O-])cc4)c4nc(c(-c5ccc(C)cc5)c5ccc2[nH]5)C=C4)C=C3)cc1	1.1%	Active	6.25%	1.4 µM	46 µM	–	–
Cc1ccc(-c2c3nc(c(-c4ccc(C)cc4)c4ccc([nH]4)c(-c4ccc(OCCO[N+](=O)[O-])cc4)c4nc(c(-c5ccc(C)cc5)c5ccc2[nH]5)C=C4)C=C3)cc1	0.55%	Active	3.12%	1.8 µM	55 µM	–	–
